Consider 23 compounds from ChEMBL document CHEMBL1152617, “Synthesis of 2- and 17-substituted estrone analogs and their antiproliferative structure-activity relationships compared to 2-methoxyestradiol” (Bioorg Med Chem, 2009).

One series concerns HUVEC. Nature of the series: Antiangiogenic activity against HUVECs by Brdu incorporation assay. Type of series: functional, cell-based. The following applies: Homo sapiens. Summed up:
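After overnight attachment they were washed with PBS and held 24 h without growth factor (EBM, 2% FBS). They were then given increasing drug concentrations in EBM with 2% FBS plus 10 ng/mL bFGF for 48 h at 37 °C. Proliferation was read by BrdU ELISA.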

The test system of another series is MCF7. Nature of the series: Estrogenic activity in human MCF7 cells assessed as stimulation of cell proliferation relative to 2-methoxyestradiol. The class given is functional. Summed up: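 MCF-7 were kept in DMEM/F12 with 10% FBS, seeded at 20–30,000 cells/well, adhered overnight and counted. After a PBS wash they were starved 3 days in phenol red-free IMEM with 2% charcoal-dextran-stripped FBS. Increasing concentrations were given, with medium renewed every 2–3 days. Cells were Coulter-counted after 8 or 10 days, in triplicate, and expressed as stimulation index relative to 2ME2 (1.00).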

Series [1] is described as follows: Metabolic stability in human liver microsomes assessed as compound remaining at 5 uM after 15 mins by LCMS analysis relative to 0 mins. Type of series: ADME, Microsome. The following applies: read-out: Stability. Summed up:
(§1)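 Human liver microsomes were incubated in 50 mM tris pH 7.5 with 10 mM MgCl2, 2 mM UDPGA, 25 µg alamethicin/mg microsomal protein and 5 µM compound. Aliquots at 0, 15, 30 and 60 min were quenched in acetonitrile with internal standard. Samples were analysed by C18 LCMS in negative ion mode as % remaining versus 0 min. Controls were BSA without microsomes, and incubations lacking UDPGA.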
On the technique in general: Liver microsomes are vesicles of endoplasmic reticulum, rich in cytochrome P450 enzymes.

The nature of series [2]: Metabolic stability in human liver microsomes assessed as compound remaining at 5 uM after 30 mins by LCMS analysis relative to 0 mins. As to conditions: read-out: Stability. The class given is ADME, Microsome. Summed up:
as §1

Series [3] can be described thus: Metabolic stability in human liver microsomes assessed as compound remaining at 5 uM after 60 mins by LCMS analysis relative to 0 mins. The class given is ADME, Microsome. The following applies: read-out: Stability. Summed up:
as §1

For series [4], the system named is MDA-MB-231 (Homo sapiens). Put plainly: Antiproliferative activity against human MDA-MB-231 cells by Brdu incorporation assay.
Series [5] in a line: Antiproliferative activity against human U87MG cells by Brdu incorporation assay. The class given is functional, cell-based, U-87MG ATCC. As to conditions: U-87 MG. The essentials: (§2)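 Cells were grown in DMEM with 10% FBS, 2 mM L-glutamine and penicillin/streptomycin. They were seeded at 2000 cells/well, attached overnight, then exposed to increasing compound concentrations for 48 h. DNA synthesis was read by a colorimetric BrdU ELISA. Each condition was run in triplicate, with at least two experiments, reported as the mean ± SD of independent experiments.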

For a further series, the system named is PC-3. Put plainly: Antiproliferative activity against human PC3 cells by Brdu incorporation assay. Type of series: functional, cell-based. The essentials:
as §2

For `CC=C1CC[C@H]2[C@@H]3CCc4cc(O)c(OC)cc4[C@H]3CC[C@]12C`, the IC50 (usually the concentration needed to halve the response being measured) in the series with HUVEC was 0.26 µM; in series [4], 0.58 µM. Also, the “fold change (FC)” value in the series with MCF7 is 0.89. Further, the remaining at 0.25 h, 5 µM in series [1] came to 75%. The remaining at 0.5 h, 5 µM in series [2] came to 75%. The remaining at 1 h, 5 µM in series [3] is 0.8%.
As to `CCCC=C1CC[C@H]2[C@@H]3CCc4cc(O)c(OC)cc4[C@H]3CC[C@]12C`, the values for the IC50 (in the series on HUVEC; in series [4]) were 3.47 µM and 14 µM, respectively. In addition, the “fold change (FC)” value with MCF7 came out at 0.51.
With `CNc1cc2c(cc1O)CC[C@@H]1[C@@H]2CC[C@]2(C)CCC[C@@H]12`, the IC50 in series [5] stood at 22.3 µM; in the series on PC-3, 22.8 µM; with HUVEC, 4.11 µM; in series [4] it was 26.8 µM. Further, in the series with MCF7, the “fold change (FC)” value is listed as 1.22.
On the same counts, the results for `COc1cc2c(cc1O)CC[C@@H]1[C@@H]2CC[C@]2(C)C=CC[C@@H]12` are 0.88 µM, 0.62 µM, 0.71 µM, 0.73 µM and 0.3.
The matching figures for `COc1cc2c(cc1O)CC[C@@H]1[C@@H]2CC[C@]2(C)/C(=N/O)CC[C@@H]12`: 9.4 µM, 8.11 µM, 4.27 µM, 8.68 µM and 1.22.
On the same counts, the results for `COc1cc2c(cc1O)CC[C@@H]1[C@@H]2CC[C@]2(C)/C(=N/NS(=O)(=O)c3ccc(C)cc3)CC[C@@H]12` are 27.3 µM, 27.2 µM, 7.95 µM, 72.5 µM and 0.43.
In the case of `COc1cc2c(cc1O)CC[C@@H]1[C@@H]2CC[C@]2(C)C(C(N)=O)CC[C@@H]12` (stereo not given in full), the IC50 in series [5] is 11.2 µM; with PC-3, 21.5 µM; with HUVEC, 4.55 µM; in series [4], 2.51 µM.
With `CCCC[C@H]1CC[C@H]2[C@@H]3CCc4cc(O)c(OC)cc4[C@H]3CC[C@]12C`, the IC50 in series [5] turned out to be 21.1 µM; with PC-3 it was 28.8 µM; in the series with HUVEC it was 12.6 µM; in series [4], 33.5 µM. In the series with MCF7, the “fold change (FC)” value is 0.59.
Consider `COc1cc2c(cc1O)CC[C@@H]1[C@@H]2CC[C@]2(C)[C@@H](C)CC[C@@H]12`, for which the IC50 in series [5] amounted to 9.39 µM; with PC-3, 6.46 µM; in the series with HUVEC, 2.4 µM; in series [4], 3.33 µM. Further, the “fold change (FC)” value in the series with MCF7 was determined as 0.89. The remaining at 0.25 h, 5 µM in series [1] was 67%. Besides, in series [2], the remaining at 0.5 h, 5 µM was 57%. In addition, the remaining at 1 h, 5 µM in series [3] came out at 47%.
On to `COc1cc2c(cc1O)CC[C@@H]1[C@@H]2CC[C@]2(C)C(C(=O)O)CC[C@@H]12` (stereo not given in full), for which the IC50 was over 100 µM in series [5], over 100 µM in the series with PC-3, 35.9 µM with HUVEC and over 100 µM in series [4].
Consider `C=C1CC[C@H]2[C@@H]3CCc4cc(O)c(OC)cc4[C@H]3CC[C@]12C`, for which the values for the IC50 (in the series on HUVEC; in series [4]) were 0.19 µM and 0.24 µM, respectively. Further, the “fold change (FC)” value in the series on MCF7 is reported as 0.89. In series [1], the remaining at 0.25 h, 5 µM worked out at 76%. The remaining at 0.5 h, 5 µM in series [2] was found to be 67%. Moreover, the remaining at 1 h, 5 µM in series [3] amounted to 5.8%.
For `CC[C@H]1CC[C@H]2[C@@H]3CCc4cc(O)c(OC)cc4[C@H]3CC[C@]12C`, the half-maximal inhibitory concentration (IC50) in series [5] came out at 12.8 µM; in the series on PC-3, 8.7 µM; in the series with HUVEC, 3.63 µM; in series [4], 48.1 µM. The “fold change (FC)” value with MCF7 stood at 0.49. In addition, in series [1], the remaining at 0.25 h, 5 µM was found to be 91%. Besides, in series [2], the remaining at 0.5 h, 5 µM turned out to be 76%. Moreover, the remaining at 1 h, 5 µM in series [3] was 72%.
In the case of `CCC=C1CC[C@H]2[C@@H]3CCc4cc(O)c(OC)cc4[C@H]3CC[C@]12C`, the IC50 in the series with HUVEC came to 3.23 µM; in series [4], 7.89 µM. Besides, the “fold change (FC)” value with MCF7 worked out at 0.47.
As to `C[C@@]12CCC[C@H]1[C@@H]1CCc3cc(O)c(N)cc3[C@H]1CC2`, the IC50 in series [5] was over 100 µM; in the series on PC-3 it was over 80 µM; in the series on HUVEC, 60.1 µM; in series [4] it was over 100 µM. In addition, the “fold change (FC)” value in the series on MCF7 is 1.49.
As for `COc1cc2c(cc1O)CC[C@@H]1[C@@H]2CC[C@]2(C)[C@@H](O)CC[C@@H]12` [2-METHOXYESTRADIOL], the results for the IC50 (in series [5]; in the series with PC-3; in series [4]) were 8.54 µM, 2.65 µM and 1 µM, respectively. For the same compound, the remaining at 0.25 h, 5 µM in series [1] stood at 58%. The remaining at 0.5 h, 5 µM in series [2] was 29%. Also, the remaining at 1 h, 5 µM in series [3] amounted to 9.4%.
`COc1cc2c(cc1O)CC[C@@H]1[C@@H]2CC[C@]2(C)[C@@H](NC(C)C)CC[C@@H]12`: the IC50 was 49.2 µM in series [5], 23.4 µM in the series with PC-3, 18.8 µM in the series on HUVEC and 17.8 µM in series [4]. For the same compound, the “fold change (FC)” value in the series with MCF7 is recorded as 0.11.
In the case of `C[C@@]12CCC[C@H]1[C@@H]1CCc3cc(O)ccc3[C@H]1CC2`, the IC50 in series [5] was determined as 22.1 µM; in the series on PC-3, 22 µM; in the series on HUVEC it was 8.22 µM; in series [4], 41.3 µM. Also, in the series on MCF7, the “fold change (FC)” value was 1.91.
`C[C@@]12CCC[C@H]1[C@@H]1CCc3cc(O)c(N=[N+]=[N-])cc3[C@H]1CC2`: the IC50 in the series with HUVEC stood at 2.83 µM; in series [4], 7.12 µM. For the same compound, the “fold change (FC)” value with MCF7 turned out to be 2.04.
Take `C[C@@]12CCC[C@H]1[C@@H]1CCc3cc(O)c(NC=O)cc3[C@H]1CC2`: the 50% inhibitory concentration (IC50) in series [5] came to 42.9 µM; with PC-3 it was 26 µM; in the series with HUVEC, 6.8 µM; in series [4], 24.6 µM. Further, the “fold change (FC)” value in the series with MCF7 is on record as 1.71. The remaining at 0.25 h, 5 µM in series [1] turned out to be 101%. In addition, the remaining at 0.5 h, 5 µM in series [2] amounted to 86%. Moreover, in series [3], the remaining at 1 h, 5 µM was 68%.
For `COc1cc2c(cc1O)CC[C@@H]1[C@@H]2CC[C@]2(C)CCC[C@@H]12`, the IC50 in series [5] is 7.59 µM; with PC-3 it was 8.49 µM; in the series with HUVEC, 1.32 µM; in series [4], 2.2 µM. In addition, the “fold change (FC)” value in the series on MCF7 amounted to 0.24. Besides, the remaining at 0.25 h, 5 µM in series [1] stood at 94%. In addition, the remaining at 0.5 h, 5 µM in series [2] is 101%. Moreover, in series [3], the remaining at 1 h, 5 µM was 117%.
With `CN(C)c1cc2c(cc1O)CC[C@@H]1[C@@H]2CC[C@]2(C)CCC[C@@H]12.Cl`, the IC50 stood at 34.2 µM in series [5], 26 µM in the series with PC-3, 7.43 µM in the series with HUVEC and 39.3 µM in series [4]. For the same compound, the “fold change (FC)” value in the series on MCF7 amounted to 2.17.
Consider `COc1cc2c(cc1O)CC[C@@H]1[C@@H]2CC[C@]2(C)[C@@H](N)CC[C@@H]12`, for which the 50% inhibitory concentration (IC50) in series [5] amounted to 19 µM; with PC-3, 13.8 µM; in the series with HUVEC, 13.4 µM; in series [4], 9.77 µM. For the same compound, the “fold change (FC)” value in the series on MCF7 is on record as 0.19. Moreover, the remaining at 0.25 h, 5 µM in series [1] is 32%. Besides, the remaining at 0.5 h, 5 µM in series [2] was 30%. Further, the remaining at 1 h, 5 µM in series [3] is 9%.
As to `CCC[C@H]1CC[C@H]2[C@@H]3CCc4cc(O)c(OC)cc4[C@H]3CC[C@]12C`, the IC50 in series [5] worked out at 87.9 µM; in the series with PC-3, 85.4 µM; with HUVEC, 40.8 µM; in series [4] it was 95.3 µM. Further, the “fold change (FC)” value in the series on MCF7 was found to be 0.69.
